Measured values as given in the M2OR odorant receptor database.
Changes are numbered by the printed parent chain.

Assays:
Settings in all cases: stereoisomer not certain
[1] = target: T1, OR4S2 (Homo sapiens) (UniProt Q8NH73)
T1 sequence (whole entry): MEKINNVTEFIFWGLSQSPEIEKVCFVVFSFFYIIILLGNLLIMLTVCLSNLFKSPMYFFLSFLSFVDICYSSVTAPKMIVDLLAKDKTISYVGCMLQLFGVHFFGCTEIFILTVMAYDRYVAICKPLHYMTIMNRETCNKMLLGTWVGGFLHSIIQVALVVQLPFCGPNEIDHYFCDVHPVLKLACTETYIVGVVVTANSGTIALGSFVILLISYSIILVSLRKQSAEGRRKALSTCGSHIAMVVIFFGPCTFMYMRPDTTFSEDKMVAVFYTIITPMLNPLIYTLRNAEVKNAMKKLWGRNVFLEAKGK
In short: (§1)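 Values were gathered from published papers (main text and supplementary material), with extra details requested from the original authors when needed, and checked for typos and inconsistencies. Each receptor–molecule pair is called responsive (active) if the original authors judged the measured signal statistically different from baseline, and non-responsive (inactive) otherwise. Assay methods varied by source, often transient mammalian cell-line luciferase assays. Recorded details include cell line, G-protein, co-transfected protein and tags.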

[2] = target: T2, OR4X1 (Homo sapiens) (UniProt Q8NH49)
T2 sequence (whole entry): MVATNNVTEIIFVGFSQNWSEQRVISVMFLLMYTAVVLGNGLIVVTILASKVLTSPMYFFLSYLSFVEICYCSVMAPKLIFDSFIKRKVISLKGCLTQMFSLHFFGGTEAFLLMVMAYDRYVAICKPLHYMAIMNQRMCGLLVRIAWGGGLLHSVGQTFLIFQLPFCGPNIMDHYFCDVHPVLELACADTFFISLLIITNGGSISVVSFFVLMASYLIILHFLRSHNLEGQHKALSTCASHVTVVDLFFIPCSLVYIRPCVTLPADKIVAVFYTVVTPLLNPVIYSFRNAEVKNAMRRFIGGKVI
In short: as §1

[3] = target: T3, OR4X2 (Homo sapiens) (UniProt Q8NGF9)
T3 sequence (whole entry): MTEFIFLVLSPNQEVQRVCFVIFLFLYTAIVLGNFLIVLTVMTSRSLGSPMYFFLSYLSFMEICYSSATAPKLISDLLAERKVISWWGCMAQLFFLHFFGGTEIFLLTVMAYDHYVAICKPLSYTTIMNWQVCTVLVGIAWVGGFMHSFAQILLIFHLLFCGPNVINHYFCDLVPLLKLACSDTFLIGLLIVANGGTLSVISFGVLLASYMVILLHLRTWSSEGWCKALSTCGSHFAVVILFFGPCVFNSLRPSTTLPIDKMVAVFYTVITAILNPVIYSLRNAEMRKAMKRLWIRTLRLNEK
In short: as §1

[4] = target: T4, OR51A2 (Homo sapiens) (UniProt Q8NGJ7)
T4 sequence (whole entry): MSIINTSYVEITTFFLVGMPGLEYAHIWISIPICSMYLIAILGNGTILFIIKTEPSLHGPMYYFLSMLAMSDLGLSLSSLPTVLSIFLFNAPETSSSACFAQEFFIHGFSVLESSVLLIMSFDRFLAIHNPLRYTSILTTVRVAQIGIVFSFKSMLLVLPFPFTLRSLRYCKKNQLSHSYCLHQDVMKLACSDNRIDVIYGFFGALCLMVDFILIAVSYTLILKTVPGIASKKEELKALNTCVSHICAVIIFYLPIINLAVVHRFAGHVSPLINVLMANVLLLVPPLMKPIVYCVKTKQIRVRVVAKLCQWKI
In short: as §1

[5] = target: T5, OR51A4 (Homo sapiens) (UniProt Q8NGJ6)
T5 sequence (whole entry): T4 sequence (whole entry) with G59E, T94I, S97N, S167N, P227L, E235Q, G267R, M288T, K289N, W311R
In short: as §1

[6] = target: T6, OR51A7 (Homo sapiens) (UniProt Q8NH64)
T6 sequence (whole entry): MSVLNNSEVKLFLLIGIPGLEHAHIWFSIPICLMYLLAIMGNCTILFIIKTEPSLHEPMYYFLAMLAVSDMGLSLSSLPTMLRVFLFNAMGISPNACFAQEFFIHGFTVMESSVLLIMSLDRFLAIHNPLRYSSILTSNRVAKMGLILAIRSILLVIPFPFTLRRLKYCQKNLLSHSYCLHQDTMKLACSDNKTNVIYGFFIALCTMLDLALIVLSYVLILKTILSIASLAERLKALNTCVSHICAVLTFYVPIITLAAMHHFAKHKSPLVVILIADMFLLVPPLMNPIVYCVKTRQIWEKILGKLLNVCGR
In short: as §1

[7] = target: T7, OR51B2 (Homo sapiens) (UniProt Q9Y5P1)
T7 sequence (whole entry): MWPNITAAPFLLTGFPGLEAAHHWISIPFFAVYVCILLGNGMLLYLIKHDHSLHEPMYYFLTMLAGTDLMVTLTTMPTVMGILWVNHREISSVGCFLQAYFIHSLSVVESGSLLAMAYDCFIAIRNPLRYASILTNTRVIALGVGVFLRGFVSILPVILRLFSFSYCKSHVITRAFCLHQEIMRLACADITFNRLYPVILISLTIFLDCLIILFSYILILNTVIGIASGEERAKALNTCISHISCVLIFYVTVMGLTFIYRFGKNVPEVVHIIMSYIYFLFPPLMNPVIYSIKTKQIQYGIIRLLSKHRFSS
In short: as §1

[8] = target: T8, OR51B4 (Homo sapiens) (UniProt Q9Y5P0)
T8 sequence (whole entry): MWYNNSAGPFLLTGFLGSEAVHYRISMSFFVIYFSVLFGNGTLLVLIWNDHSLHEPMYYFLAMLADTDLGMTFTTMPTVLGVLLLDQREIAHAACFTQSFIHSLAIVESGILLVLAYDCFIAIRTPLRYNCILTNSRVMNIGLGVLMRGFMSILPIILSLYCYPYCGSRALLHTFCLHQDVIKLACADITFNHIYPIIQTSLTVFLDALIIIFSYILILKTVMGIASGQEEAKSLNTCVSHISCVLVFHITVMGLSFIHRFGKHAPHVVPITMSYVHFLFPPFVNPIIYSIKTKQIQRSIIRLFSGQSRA
In short: as §1

[9] = target: T9, OR51B5 (Homo sapiens) (UniProt Q9H339)
T9 sequence (whole entry): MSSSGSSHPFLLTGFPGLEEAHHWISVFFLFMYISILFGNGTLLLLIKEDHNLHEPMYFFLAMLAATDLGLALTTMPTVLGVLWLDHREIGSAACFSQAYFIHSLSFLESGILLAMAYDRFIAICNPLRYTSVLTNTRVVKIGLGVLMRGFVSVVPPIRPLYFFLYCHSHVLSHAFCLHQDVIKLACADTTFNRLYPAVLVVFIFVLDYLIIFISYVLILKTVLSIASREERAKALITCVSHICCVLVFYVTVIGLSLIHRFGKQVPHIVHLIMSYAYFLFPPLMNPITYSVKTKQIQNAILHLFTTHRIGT
In short: as §1

[10] = target: T10, OR51B6 (Homo sapiens) (UniProt Q9H340)
T10 sequence (whole entry): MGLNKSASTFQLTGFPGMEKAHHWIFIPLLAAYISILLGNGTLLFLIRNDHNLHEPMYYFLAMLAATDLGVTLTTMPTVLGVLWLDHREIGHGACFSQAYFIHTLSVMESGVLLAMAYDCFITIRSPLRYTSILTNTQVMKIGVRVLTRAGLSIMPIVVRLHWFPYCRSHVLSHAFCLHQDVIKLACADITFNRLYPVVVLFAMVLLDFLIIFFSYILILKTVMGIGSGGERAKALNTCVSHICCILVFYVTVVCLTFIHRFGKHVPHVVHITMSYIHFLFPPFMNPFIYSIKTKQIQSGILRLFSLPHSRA
In short: as §1

[11] = target: T11, OR51D1 (Homo sapiens) (UniProt Q8NGF3)
T11 sequence (whole entry): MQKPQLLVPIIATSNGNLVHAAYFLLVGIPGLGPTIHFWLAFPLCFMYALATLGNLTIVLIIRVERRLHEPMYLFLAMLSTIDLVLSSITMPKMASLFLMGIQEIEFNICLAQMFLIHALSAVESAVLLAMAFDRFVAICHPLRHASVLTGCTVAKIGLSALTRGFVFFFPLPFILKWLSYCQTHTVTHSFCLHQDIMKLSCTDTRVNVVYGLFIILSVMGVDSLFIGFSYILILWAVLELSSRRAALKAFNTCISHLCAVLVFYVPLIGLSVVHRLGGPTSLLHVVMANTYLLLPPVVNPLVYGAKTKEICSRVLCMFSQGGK
In short: as §1

[12] = target: T12, OR51E1 (Homo sapiens) (UniProt Q8TCB6)
T12 sequence (whole entry): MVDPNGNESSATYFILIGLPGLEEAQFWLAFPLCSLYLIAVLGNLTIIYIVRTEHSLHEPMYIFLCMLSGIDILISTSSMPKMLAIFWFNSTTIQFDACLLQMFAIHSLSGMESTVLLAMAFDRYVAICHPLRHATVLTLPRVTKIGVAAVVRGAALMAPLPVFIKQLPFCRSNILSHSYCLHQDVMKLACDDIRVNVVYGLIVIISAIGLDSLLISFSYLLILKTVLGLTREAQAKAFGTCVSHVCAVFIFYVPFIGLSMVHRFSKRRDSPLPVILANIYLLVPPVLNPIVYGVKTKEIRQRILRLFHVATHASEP
In short: as §1

[13] = target: T13, OR51E2 (Homo sapiens) (UniProt Q9H255)
T13 sequence (whole entry): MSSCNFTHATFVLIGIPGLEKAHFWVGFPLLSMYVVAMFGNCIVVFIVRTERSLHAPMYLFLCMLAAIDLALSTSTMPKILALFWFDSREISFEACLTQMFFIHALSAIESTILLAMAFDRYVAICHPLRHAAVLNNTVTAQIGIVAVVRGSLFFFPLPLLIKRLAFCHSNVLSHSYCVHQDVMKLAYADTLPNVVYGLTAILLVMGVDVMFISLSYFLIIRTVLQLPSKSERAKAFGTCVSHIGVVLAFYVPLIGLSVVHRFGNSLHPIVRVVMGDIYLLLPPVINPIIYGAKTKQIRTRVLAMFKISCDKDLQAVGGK
In short: as §1

[14] = target: T14, OR51F1 (Homo sapiens) (UniProt A6NGY5)
T14 sequence (whole entry): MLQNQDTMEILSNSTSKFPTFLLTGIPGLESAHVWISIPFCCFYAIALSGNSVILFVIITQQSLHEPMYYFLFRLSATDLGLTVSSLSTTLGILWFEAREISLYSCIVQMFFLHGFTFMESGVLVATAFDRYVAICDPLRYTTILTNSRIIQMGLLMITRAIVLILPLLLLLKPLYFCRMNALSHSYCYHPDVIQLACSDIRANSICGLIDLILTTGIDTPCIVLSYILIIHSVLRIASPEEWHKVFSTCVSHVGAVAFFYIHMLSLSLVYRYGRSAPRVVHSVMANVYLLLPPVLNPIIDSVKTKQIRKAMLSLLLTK
In short: as §1

[15] = target: T15, OR51F2 (Homo sapiens) (UniProt Q8NH61)
T15 sequence (whole entry): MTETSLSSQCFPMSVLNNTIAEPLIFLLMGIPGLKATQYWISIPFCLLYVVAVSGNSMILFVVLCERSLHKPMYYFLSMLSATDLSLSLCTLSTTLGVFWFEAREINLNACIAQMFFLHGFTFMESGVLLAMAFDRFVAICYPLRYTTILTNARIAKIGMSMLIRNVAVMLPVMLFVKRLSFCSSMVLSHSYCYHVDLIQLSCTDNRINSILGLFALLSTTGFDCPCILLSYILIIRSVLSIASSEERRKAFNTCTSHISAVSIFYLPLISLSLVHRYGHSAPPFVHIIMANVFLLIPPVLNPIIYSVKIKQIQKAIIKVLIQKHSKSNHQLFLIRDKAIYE
In short: as §1

[16] = target: T16, OR51G1 (Homo sapiens) (UniProt Q8NGK1)
T16 sequence (whole entry): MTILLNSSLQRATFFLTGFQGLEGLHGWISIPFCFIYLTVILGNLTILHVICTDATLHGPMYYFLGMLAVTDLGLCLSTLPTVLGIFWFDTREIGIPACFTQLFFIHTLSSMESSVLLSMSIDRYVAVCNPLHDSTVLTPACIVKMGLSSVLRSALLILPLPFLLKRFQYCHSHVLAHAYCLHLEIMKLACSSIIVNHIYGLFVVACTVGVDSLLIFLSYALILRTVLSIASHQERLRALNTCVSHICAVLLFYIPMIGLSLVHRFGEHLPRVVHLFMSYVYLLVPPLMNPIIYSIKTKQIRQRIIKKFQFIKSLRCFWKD
In short: as §1

[17] = target: T17, OR51G2 (Homo sapiens) (UniProt Q8NGK0)
T17 sequence (whole entry): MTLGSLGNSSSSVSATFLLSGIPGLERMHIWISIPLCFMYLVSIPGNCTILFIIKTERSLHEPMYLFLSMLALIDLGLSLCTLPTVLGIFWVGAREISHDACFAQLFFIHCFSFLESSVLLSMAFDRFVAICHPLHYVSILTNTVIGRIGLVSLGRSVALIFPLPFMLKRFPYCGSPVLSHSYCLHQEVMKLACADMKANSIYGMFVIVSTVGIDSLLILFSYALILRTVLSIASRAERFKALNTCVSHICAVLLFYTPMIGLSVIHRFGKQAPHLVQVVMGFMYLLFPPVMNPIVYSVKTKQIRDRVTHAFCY
In short: as §1

[18] = target: T18, OR51I1 (Homo sapiens) (UniProt Q9H343)
T18 sequence (whole entry): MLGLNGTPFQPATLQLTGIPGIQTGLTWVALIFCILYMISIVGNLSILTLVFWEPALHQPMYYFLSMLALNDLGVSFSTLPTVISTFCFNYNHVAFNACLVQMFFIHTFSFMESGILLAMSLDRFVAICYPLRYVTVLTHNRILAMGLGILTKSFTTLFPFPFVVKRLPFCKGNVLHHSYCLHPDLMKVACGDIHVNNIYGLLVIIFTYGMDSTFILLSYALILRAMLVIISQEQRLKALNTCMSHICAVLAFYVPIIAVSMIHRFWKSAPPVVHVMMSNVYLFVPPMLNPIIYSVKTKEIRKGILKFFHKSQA
In short: as §1

Measured: odorant receptor agonist call

CCCCC(S)C(C)CO (stereo not drawn)
inactive: all assays above
